# Paper PMC2229510 (The Journal of General Physiology, 2001)
# Read-outs that look alike come from different tables or passages of the source.
# Assays:
# [1] = biological target: aspartate receptor QQQE receptor–kinase signaling complex (Salmonella typhimurium, UniProt P02941, E302Q); assay: in vitro receptor-coupled kinase assay, attractant titration, QQQE receptor; format: biochemical, S. typhimurium
# [2] = biological target: aspartate receptor QQEQ receptor–kinase signaling complex (Salmonella typhimurium, UniProt P02941, E302Q/E491Q/Q309E); assay: in vitro receptor-coupled kinase assay, attractant titration, QQEQ receptor; format: biochemical, S. typhimurium
# [3] = biological target: aspartate receptor EQQE receptor–kinase signaling complex (Salmonella typhimurium, UniProt P02941, E302Q/Q295E); assay: in vitro receptor-coupled kinase assay, attractant titration, EQQE receptor; format: biochemical, S. typhimurium
# [4] = biological target: aspartate receptor QEEQ receptor–kinase signaling complex (Salmonella typhimurium, UniProt P02941, E491Q/Q309E); assay: in vitro receptor-coupled kinase assay, attractant titration, QEEQ receptor; format: biochemical, S. typhimurium
# [5] = biological target: aspartate receptor QQEE receptor–kinase signaling complex (Salmonella typhimurium, UniProt P02941, E302Q/Q309E); assay: in vitro receptor-coupled kinase assay, attractant titration, QQEE receptor; format: biochemical, S. typhimurium
# [6] = biological target: aspartate receptor EEQE receptor–kinase signaling complex (Salmonella typhimurium, UniProt P02941, Q295E); assay: in vitro receptor-coupled kinase assay, attractant titration, EEQE receptor; format: biochemical, S. typhimurium
# [7] = biological target: aspartate receptor QEQQ receptor–kinase signaling complex (Salmonella typhimurium, UniProt P02941, E491Q); assay: in vitro receptor-coupled kinase assay, attractant titration, QEQQ receptor; format: biochemical, S. typhimurium
# [8] = biological target: aspartate receptor EEQQ receptor–kinase signaling complex (Salmonella typhimurium, UniProt P02941, E491Q/Q295E); assay: in vitro receptor-coupled kinase assay, attractant titration, EEQQ receptor; format: biochemical, S. typhimurium
# [9] = biological target: aspartate receptor EEEQ receptor–kinase signaling complex (Salmonella typhimurium, UniProt P02941, E491Q/Q295E/Q309E); assay: in vitro receptor-coupled kinase assay, attractant titration, EEEQ receptor; format: biochemical, S. typhimurium
# [10] = biological target: aspartate receptor QEEE receptor–kinase signaling complex (Salmonella typhimurium, UniProt P02941, Q309E); assay: in vitro receptor-coupled kinase assay, attractant titration, QEEE receptor; format: biochemical, S. typhimurium
# [11] = biological target: aspartate receptor QEQE (wild type) receptor–kinase signaling complex (Salmonella typhimurium, UniProt P02941); assay: in vitro receptor-coupled kinase assay, attractant titration, QEQE; format: biochemical, S. typhimurium
# Outline: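 Native E. coli membranes carrying the receptor (about 10% of total protein) were mixed with purified CheA, CheW and excess CheY to reconstitute the signaling complex, with receptor in the low micromolar range. Kinase activity was read as radiolabeled phospho-CheY at 10-s initial-rate points across α-methyl-aspartate concentrations, normalized to the no-attractant maximum, with three measurements per point. K1/2 and Hill coefficient came from a multisite Hill fit using free attractant concentration.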
# [12] = biological target: aspartate receptor–kinase signaling complex (Salmonella enterica subsp. enterica serovar Typhimurium, UniProt P02941); format: biochemical, S. typhimurium; conditions: pure off-state, extrapolated from the correlation
# [13] = biological target: aspartate receptor QQQQ receptor–kinase signaling complex (Salmonella typhimurium, UniProt P02941, E302Q/E491Q); assay: in vitro receptor-coupled kinase assay, attractant titration, QQQQ receptor; format: biochemical, S. typhimurium
# [14] = biological target: aspartate receptor EQEQ receptor–kinase signaling complex (Salmonella typhimurium, UniProt P02941, E302Q/E491Q/Q295E/Q309E); assay: in vitro receptor-coupled kinase assay, attractant titration, EQEQ receptor; format: biochemical, S. typhimurium
# [15] = biological target: aspartate receptor EQQQ receptor–kinase signaling complex (Salmonella typhimurium, UniProt P02941, E302Q/E491Q/Q295E); assay: in vitro receptor-coupled kinase assay, attractant titration, EQQQ receptor; format: biochemical, S. typhimurium
# [16] = biological target: aspartate receptor EQEE receptor–kinase signaling complex (Salmonella typhimurium, UniProt P02941, E302Q/Q295E/Q309E); assay: in vitro receptor-coupled kinase assay, attractant titration, EQEE receptor; format: biochemical, S. typhimurium
# QQQQ receptor = QQQQ receptor (Salmonella typhimurium, UniProt P02941, E302Q/E491Q); assay: L-aspartate binding to QQQQ receptor; conditions: given binding constant for QQQQ receptor
smiles,measurement,setting,value
"CC(N)(CC(=O)O)C(=O)O (racemic) [α-methyl-aspartate, α-methyl-D,L-aspartate]",IC50,[1],98 ± 4 µM
same,Measured Hill coefficient,"[1]; QQQE receptor, attractant titration, Hill fit",3.3 ± 0.4
same,IC50,[2],54 ± 6 µM
same,Measured Hill coefficient,"[2]; QQEQ receptor, attractant titration, Hill fit",2.0 ± 0.5
same,IC50,[3],14 ± 2 µM
same,Measured Hill coefficient,"[3]; EQQE receptor, attractant titration, Hill fit",2.1 ± 0.3
same,IC50,[4],19 ± 2 µM
same,Measured Hill coefficient,"[4]; QEEQ receptor, attractant titration, Hill fit",2.4 ± 0.5
same,IC50,[5],31 ± 2 µM
same,Measured Hill coefficient,"[5]; QQEE receptor, attractant titration, Hill fit",2.2 ± 0.2
same,IC50,[6],23 ± 2 µM
same,Measured Hill coefficient,"[6]; EEQE receptor, attractant titration, Hill fit",1.8 ± 0.1
same,IC50,[7],62 ± 3 µM
same,Measured Hill coefficient,"[7]; QEQQ receptor, attractant titration, Hill fit",2.2 ± 0.3
same,IC50,[8],19 ± 2 µM
same,Measured Hill coefficient,"[8]; EEQQ receptor, attractant titration, Hill fit",1.9 ± 0.2
same,IC50,[9],9 ± 3 µM
same,Measured Hill coefficient,"[9]; EEEQ receptor, attractant titration, Hill fit",1.1 ± 0.4
same,IC50,[10],9 ± 1 µM
same,Measured Hill coefficient,"[10]; QEEE receptor, attractant titration, Hill fit",1.7 ± 0.1
same,IC50,[11],23 ± 4 µM
same,Measured Hill coefficient,"[11]; QEQE (wild type) receptor, attractant titration, Hill fit",1.8 ± 0.1
same,K1/2 of the off-state (inactivated conformation),[12],micromolar to submicromolar range
same,K1/2 of the off-state (inactivated conformation),[12]; listed as α-methyl aspartate,submicromolar to micromolar range
same,IC50,[13],97 ± 4 µM
same,Measured Hill coefficient,"[13]; QQQQ receptor, attractant titration, Hill fit",2.2 ± 0.2
same,IC50,[14],14 ± 1 µM
same,Measured Hill coefficient,"[14]; EQEQ receptor, attractant titration, Hill fit",2.9 ± 0.3
same,IC50,[15],39 ± 4 µM
same,Measured Hill coefficient,"[15]; EQQQ receptor, attractant titration, Hill fit",2.0 ± 0.3
same,IC50,[16],16 ± 4 µM
same,Measured Hill coefficient,"[16]; EQEE receptor, attractant titration, Hill fit",1.6 ± 0.4
N[C@@H](CC(=O)O)C(=O)O [L-aspartate],free energy driving force toward the off-state on binding,QQQQ receptor,exceeding 8 kcal mol^−1
